The values that follow come from ChEMBL document CHEMBL3784974, “Design and Structural Characterization of Potent and Selective Inhibitors of Phosphatidylinositol 4 Kinase IIIβ” (J Med Chem, 2016).

Calls of active or inactive are those of the source. The calls are words filed in the database; no cut-off is given here.

For one data set, the system named is Hepatitis C virus. Kind of data set: Antiviral activity against HCV genotype 2a J6/JFH1 infected in human Huh7.5 cells after 3 days by gaussia luciferase assay. It counts as functional, organism-based, Hepacivirus hominis. The note with it: subtype 2a J6/JFH1, Huh-7, 72 h. The method in brief: (§1)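 Huh7.5 cells stably infected with J6/JFH1-GLuc, kept in DMEM/10% FBS, glutamine, NEAA, pen/strep at 37 °C, 5% CO2. 10,000 cells/well; serially diluted compound added 1 h after plating; 3-day incubation. Replication read as Gaussia luciferase activity in supernatant; viability by Presto Blue.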

The target of data set [1] is Phosphatidylinositol 4-kinase type 2-beta (Homo sapiens) (UniProt Q8TCG2). Kind of data set: Inhibition of flag-tagged recombinant PI4K2beta (unknown origin) transfected in HEK293T cells upto 20 uM preincubated for 15 mins followed by addition of cold ATP/gamma32P-ATP measured after 25 mins. As to conditions: HEK-293T. It counts as cell-based. The procedure, abridged: (§2)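 Enzymes cloned from DNASU plasmids, FLAG-tagged, transfected into HEK293T and FLAG-immunoprecipitated, eluted with FLAG peptide. 15 min inhibitor preincubation, 25 min reaction in 20 mM Bis-Tris propane pH 7.5, 10 mM MgCl2, 0.075 mM Triton X-100, 0.5 mM EGTA, 1 mM DTT, 100 µM PI, 500 ng/µL BSA, 2% DMSO, 10 µM ATP, 2 uCi γ32P-ATP; phosphorimaging.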
Chain of Phosphatidylinositol 4-kinase type 2-beta (Homo sapiens) (Q8TCG2 whole entry): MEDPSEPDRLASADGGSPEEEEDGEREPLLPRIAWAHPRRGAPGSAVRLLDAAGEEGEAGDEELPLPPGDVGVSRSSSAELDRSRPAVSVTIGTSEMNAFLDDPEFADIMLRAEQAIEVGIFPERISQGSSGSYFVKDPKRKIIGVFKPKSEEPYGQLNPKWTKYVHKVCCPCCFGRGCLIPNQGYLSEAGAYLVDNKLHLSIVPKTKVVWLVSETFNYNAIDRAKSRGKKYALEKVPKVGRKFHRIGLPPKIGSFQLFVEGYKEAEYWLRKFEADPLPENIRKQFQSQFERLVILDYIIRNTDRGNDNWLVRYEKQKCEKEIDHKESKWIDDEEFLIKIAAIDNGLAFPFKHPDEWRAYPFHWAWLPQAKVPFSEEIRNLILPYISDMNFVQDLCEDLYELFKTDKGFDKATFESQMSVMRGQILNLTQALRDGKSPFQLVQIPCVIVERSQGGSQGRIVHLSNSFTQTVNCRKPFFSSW

A short description of data set [2]: Cytotoxicity against human Huh7.5 cells after 3 days by presto blue assay. It counts as cell-based, Huh-7. The method in brief: as §1
Data set [3] concerns the target Phosphatidylinositol 4-kinase type 2-alpha (Homo sapiens) (UniProt Q9BTU6). Put plainly: Inhibition of flag-tagged recombinant PI4K2alpha (unknown origin) transfected in HEK293T cells upto 20 uM preincubated for 15 mins followed by addition of cold ATP/gamma32P-ATP measured after 25 mins. It counts as cell-based. The note with it: HEK-293T. The procedure, abridged:
as §2

The target of data set [4] is T1, Phosphatidylinositol 3-kinase C2 domain-containing subunit gamma (Homo sapiens, UniProt O75747).
T1 sequence (O75747 whole entry): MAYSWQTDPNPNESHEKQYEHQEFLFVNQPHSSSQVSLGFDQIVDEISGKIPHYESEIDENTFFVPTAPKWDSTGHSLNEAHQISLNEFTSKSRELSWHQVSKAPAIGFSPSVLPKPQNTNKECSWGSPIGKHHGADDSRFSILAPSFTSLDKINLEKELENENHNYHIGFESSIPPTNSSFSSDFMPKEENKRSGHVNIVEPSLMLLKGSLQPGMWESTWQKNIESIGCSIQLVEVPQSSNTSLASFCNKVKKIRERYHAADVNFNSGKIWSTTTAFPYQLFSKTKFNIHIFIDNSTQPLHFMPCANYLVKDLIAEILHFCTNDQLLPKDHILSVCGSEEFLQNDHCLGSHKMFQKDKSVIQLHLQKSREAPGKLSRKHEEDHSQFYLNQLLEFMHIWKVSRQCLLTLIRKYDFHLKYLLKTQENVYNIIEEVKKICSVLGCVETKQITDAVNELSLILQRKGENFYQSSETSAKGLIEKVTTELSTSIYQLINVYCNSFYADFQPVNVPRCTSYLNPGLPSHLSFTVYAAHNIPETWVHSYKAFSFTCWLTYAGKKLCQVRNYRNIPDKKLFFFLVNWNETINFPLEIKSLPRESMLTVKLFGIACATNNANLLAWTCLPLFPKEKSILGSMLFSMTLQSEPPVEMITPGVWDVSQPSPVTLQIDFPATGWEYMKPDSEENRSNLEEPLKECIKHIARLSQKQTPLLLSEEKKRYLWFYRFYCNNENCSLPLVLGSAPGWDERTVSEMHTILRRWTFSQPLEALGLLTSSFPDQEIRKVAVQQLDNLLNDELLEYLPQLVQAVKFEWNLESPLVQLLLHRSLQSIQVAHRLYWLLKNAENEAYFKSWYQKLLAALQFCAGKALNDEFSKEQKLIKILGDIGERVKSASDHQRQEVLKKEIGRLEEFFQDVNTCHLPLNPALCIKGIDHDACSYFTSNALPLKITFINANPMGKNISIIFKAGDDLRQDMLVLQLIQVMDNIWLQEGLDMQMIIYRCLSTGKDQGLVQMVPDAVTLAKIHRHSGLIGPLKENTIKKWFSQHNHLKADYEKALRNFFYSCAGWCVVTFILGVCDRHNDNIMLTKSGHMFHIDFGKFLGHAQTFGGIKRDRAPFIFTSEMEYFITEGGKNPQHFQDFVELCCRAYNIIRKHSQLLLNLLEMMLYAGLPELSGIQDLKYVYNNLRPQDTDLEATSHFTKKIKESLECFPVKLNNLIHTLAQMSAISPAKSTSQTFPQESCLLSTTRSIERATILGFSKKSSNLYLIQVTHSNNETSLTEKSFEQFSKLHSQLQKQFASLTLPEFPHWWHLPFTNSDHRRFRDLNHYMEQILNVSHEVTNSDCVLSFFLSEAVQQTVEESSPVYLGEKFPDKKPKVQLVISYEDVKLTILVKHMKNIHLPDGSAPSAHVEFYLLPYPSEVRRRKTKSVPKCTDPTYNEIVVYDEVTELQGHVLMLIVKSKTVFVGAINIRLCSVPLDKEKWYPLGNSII
Kind of data set: Inhibition of N-terminal GST-tagged recombinant human full length PI3KC2gamma expressed in baculovirus infected Sf21 insect cells preincubated for 15 mins followed by addition of cold ATP/gamma32P-ATP measured after 15 mins. The procedure, abridged:
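1 nM PI3KC2γ, 15 min inhibitor preincubation, 15 min reaction. Final: 50 mM HEPES pH 7.5, 100 mM NaCl, 0.03% CHAPS, 10 mM MgCl2, 1 mM EGTA, 2 mM DTT, 100 µM PI (PI:DOPS:DOPC), 500 ng/µL BSA, 2% DMSO, 10 µM ATP, 2 uCi γ32P-ATP. Nitrocellulose capture, phosphorimaging.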

For data set [5], the target named is Phosphatidylinositol 3-kinase catalytic subunit type 3 (Homo sapiens, UniProt Q8NEB9). Kind of data set: Inhibition of GST-tagged recombinant human full length VPS34 expressed in baculovirus upto 20 uM preincubated for 15 mins followed by addition of cold ATP/gamma32P-ATP measured after 1 hr in presence of MnCl2. The procedure, abridged:
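Radiometric membrane-capture assay, 10 nM purchased vps34, 15 min preincubation with inhibitor, then 1 h reaction. Final: 50 mM HEPES pH 7.5, 0.1% CHAPS, 2mM MnCl2, 1 mM EGTA, 2 mM DTT, 100 µM PI in PI:DOPS:DOPC, 500 ng/µL BSA, 2% DMSO, 10 µM ATP, 2.5 uCi γ32P-ATP; spots washed, phosphorimaged.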

Chain of Phosphatidylinositol 4-kinase type 2-alpha (Homo sapiens) (Q9BTU6 whole entry): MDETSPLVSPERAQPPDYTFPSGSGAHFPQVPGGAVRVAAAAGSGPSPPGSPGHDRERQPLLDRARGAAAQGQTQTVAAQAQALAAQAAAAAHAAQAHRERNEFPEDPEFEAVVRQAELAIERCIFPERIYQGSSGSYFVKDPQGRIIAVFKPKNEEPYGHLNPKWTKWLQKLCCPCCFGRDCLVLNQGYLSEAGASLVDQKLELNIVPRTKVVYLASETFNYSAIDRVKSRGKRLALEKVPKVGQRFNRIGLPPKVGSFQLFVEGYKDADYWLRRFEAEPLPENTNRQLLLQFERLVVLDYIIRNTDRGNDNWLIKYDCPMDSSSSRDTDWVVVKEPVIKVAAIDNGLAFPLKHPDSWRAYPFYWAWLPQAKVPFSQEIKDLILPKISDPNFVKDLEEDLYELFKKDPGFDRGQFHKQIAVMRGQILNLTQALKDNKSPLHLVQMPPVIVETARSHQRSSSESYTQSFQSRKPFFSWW
Chain of Phosphatidylinositol 3-kinase catalytic subunit type 3 (Q8NEB9 whole entry): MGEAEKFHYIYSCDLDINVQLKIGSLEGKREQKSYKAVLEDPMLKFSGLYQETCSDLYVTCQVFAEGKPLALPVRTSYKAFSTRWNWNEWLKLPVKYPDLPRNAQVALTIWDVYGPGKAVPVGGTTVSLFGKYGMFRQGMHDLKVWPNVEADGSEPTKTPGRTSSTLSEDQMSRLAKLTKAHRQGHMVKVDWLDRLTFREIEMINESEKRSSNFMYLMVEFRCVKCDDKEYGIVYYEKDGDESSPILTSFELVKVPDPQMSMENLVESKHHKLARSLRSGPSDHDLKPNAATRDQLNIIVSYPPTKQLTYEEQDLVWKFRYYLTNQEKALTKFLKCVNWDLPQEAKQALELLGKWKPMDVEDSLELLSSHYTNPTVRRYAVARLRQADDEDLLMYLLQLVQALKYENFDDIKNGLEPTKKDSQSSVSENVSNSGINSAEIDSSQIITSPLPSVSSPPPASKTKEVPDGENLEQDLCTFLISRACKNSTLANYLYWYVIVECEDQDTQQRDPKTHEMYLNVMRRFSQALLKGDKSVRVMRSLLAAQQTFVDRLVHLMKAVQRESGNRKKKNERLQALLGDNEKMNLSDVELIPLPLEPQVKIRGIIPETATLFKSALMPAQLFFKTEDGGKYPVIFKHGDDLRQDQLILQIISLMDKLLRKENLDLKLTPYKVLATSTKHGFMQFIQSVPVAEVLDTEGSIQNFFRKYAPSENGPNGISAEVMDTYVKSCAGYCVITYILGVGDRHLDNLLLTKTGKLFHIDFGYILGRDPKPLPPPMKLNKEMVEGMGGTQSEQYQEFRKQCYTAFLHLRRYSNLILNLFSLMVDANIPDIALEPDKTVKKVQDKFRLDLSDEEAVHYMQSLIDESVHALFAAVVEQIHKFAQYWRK

`COc1ccc(-c2sc(NC(=O)C3CCCC3)nc2C)cc1S(=O)(=O)Nc1ccc(O)cc1`: the IC50 – broadly, the concentration that inhibits the measured activity by half – in the data set with Hepatitis C virus is 630 nM; in data set [4], 1000 nM. The inhibition in data set [1] and in data set [3] was below 50% throughout. Besides, in data set [2], the CC50 (as a rule, the concentration that lowers cell viability or growth by half) at 72 h worked out at 14000 nM. Further, in data set [5], the inhibition (as a rule, the share of the control response that was lost under treatment) was “inactive”.

Turning to `COc1ccc(-c2sc(NC(=O)C(C)(C)C)nc2C)cc1S(=O)(=O)Nc1ccc(O)cc1`, the results for the IC50 (in the data set on Hepatitis C virus; in data set [4]) were 1300 nM and 1000 nM, respectively. The inhibition in data set [1] and in data set [3] was below 20% each time. Besides, it took 32000 nM to reach half-maximal cytotoxicity in data set [2] (CC50 at 72 h). In addition, the inhibition entry in data set [5] is “inactive”.
